Residue numbers refer to the chain shown, from its start. ≈ marks a conversion by molar mass, not a printed value.
Key:
[1] = target: T1, Type-1 angiotensin II receptor (Homo sapiens, UniProt P30556); assay: Displacement of [125I]Sar1Ile8-Ang2 from angiotensin AT1 receptor after 180 mins by gamma counting
T1 sequence (P30556 whole entry): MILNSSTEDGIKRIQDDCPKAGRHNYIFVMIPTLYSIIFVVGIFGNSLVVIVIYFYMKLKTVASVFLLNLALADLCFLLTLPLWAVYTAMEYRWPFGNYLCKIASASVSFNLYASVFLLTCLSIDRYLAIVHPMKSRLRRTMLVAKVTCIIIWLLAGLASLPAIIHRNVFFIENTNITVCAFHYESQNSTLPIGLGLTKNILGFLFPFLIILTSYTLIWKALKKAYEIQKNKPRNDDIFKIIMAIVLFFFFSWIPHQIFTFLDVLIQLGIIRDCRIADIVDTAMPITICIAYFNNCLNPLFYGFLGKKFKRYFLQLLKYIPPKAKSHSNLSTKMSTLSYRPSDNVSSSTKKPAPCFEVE

[2] = Toxicity against Photobacterium phosphoreum expressing T3 mutation after 15 mins by Microtox assay; format: organism-based
How it was run: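 Microtox test with luminescent Photobacterium phosphoreum. Samples were incubated with bacteria for 15 min before reading inhibition of bacterial luminescence, testing up to the saturated concentration level. LC50 is the concentration in water inhibiting 50% of the test batch.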

[3] = target: T2, Type-1 angiotensin II receptor (Oryctolagus cuniculus, UniProt P34976); assay: Antagonist activity at AT1 receptor in Japanese white rabbit thoracic aorta assessed as inhibition of […] contraction incubated 30 mins post KCl-induction for 1 hr; format: functional, tissue-based; settings: read-out: pA2 (converted)
T2 sequence (P34976 whole entry): T1 sequence (P30556 whole entry) with I2M, V49A, I254V, I270V, R272H, R311K, T349S, A353V
How it was run: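 Isolated rabbit aortic strips equilibrated 1 h with washes every 15 min. 67 mM KCl was given first to check tissue sensitivity and set the maximal contractile response. After a 30 min washout, test substances or their vehicles were added and contractile responses recorded.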

[4] = tested on: Rattus norvegicus; assay: Antihypertensive activity in non-fasted spontaneous hypertensive rat assessed as decrease in mean arterial blood pressure at 10 mg/kg, po by tail plethysmography relative to control; format: functional, Artery
How it was run: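 Male SHR aged 19–21 weeks, conscious and unanesthetised, six per group; controls got vehicle at 10 mL/kg. […] Blood pressure and heart rate measured by tail plethysmography after a warming period; data given as means SEM.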

Structure (SMILES) | IC50 [1] [nM] | LC50 at 0.25 h [2] [µg/mL] | Kb [3] [nM] | Activity [4] [mmHg]
CCCc1nc2c(C)cc(C(=O)NCc3cccc(OC)c3)cc2n1Cc1ccc(-c2ccccc2-c2nnn[nH]2)cc1 | 78.3 | > 100 | – | –
CCCc1nc2c(C)cc(C(=O)NCCc3ccccc3F)cc2n1Cc1ccc(-c2ccccc2-c2nnn[nH]2)cc1 | 37.6 | 17 (≈ 29.6 µM) | – | –
CCCc1nc2c(C)cc(C(=O)NCc3ccccc3OC)cc2n1Cc1ccc(-c2ccccc2-c2nnn[nH]2)cc1 | 19.7 | 66 (≈ 115 µM) | – | –
CCCc1nc2c(C)cc(C(=O)NCCc3cc(OC)ccc3OC)cc2n1Cc1ccc(-c2ccccc2-c2nnn[nH]2)cc1 | 78 | > 100 | – | –
CCCc1nc2c(C)cc(C(=O)NCCc3ccc(F)cc3)cc2n1Cc1ccc(-c2ccccc2-c2nnn[nH]2)cc1 | 209 | 60 (≈ 105 µM) | – | –
CCCc1nc2c(C)cc(C(=O)NCc3ccccc3)cc2n1Cc1ccc(-c2ccccc2-c2nnn[nH]2)cc1 | 410 | 64 (≈ 118 µM) | – | –
CCCc1nc2c(C)cc(C(=O)NCc3ccc(OC)cc3)cc2n1Cc1ccc(-c2ccccc2-c2nnn[nH]2)cc1 | 119 | > 100 | – | –
CCCc1nc2c(C)cc(C(=O)NCCc3ccc(OC)cc3)cc2n1Cc1ccc(-c2ccccc2-c2nnn[nH]2)cc1 | 22.5 | > 100 | – | –
CCCc1nc2c(C)cc(C(=O)NCC(C)c3ccccc3)cc2n1Cc1ccc(-c2ccccc2-c2nnn[nH]2)cc1 (stereo not drawn) | 0.9 | > 100 | 1.7 | >30
CCCc1nc2c(C)cc(-c3nc4ccccc4n3C)cc2n1Cc1ccc(-c2ccccc2C(=O)O)cc1 | – | 100 (≈ 194 µM) | – | –
CCCc1nc2c(C)cc(C(=O)NCCc3ccc(OC)c(OC)c3)cc2n1Cc1ccc(-c2ccccc2-c2nnn[nH]2)cc1 | 3.7 | > 100 | 1.82 | –
CCCc1nc2c(C)cc(C(=O)NCCc3ccccc3)cc2n1Cc1ccc(-c2ccccc2-c2nnn[nH]2)cc1 | 1.3 | > 100 | 4.79 | –
CCCCc1nc(Cl)c(CO)n1Cc1ccc(-c2ccccc2-c2nn[nH]n2)cc1 [LOSARTAN] | – | 331 (≈ 783 µM) | – | –
CCCc1nc2c(C)cc(C(=O)NCCc3cccc(OC)c3)cc2n1Cc1ccc(-c2ccccc2-c2nnn[nH]2)cc1 | 2.6 | > 100 | 14.8 | –
CCCc1nc2c(C)cc(C(=O)NCc3ccc(OC)c(OC)c3)cc2n1Cc1ccc(-c2ccccc2-c2nnn[nH]2)cc1 | 96.8 | > 100 | – | –
